# Columns and labels:
# [1] = system: Escherichia coli; experiment: Activity of Escherichia coli beta-lactamase VIM-1 by spectrophotometry
# [2] = system: Escherichia coli; experiment: Ratio of Kcat to Km for Escherichia coli beta-lactamase VIM-1 by spectrophotometry
# [3] = system: CC1(C)[C@H](C(=O)O)N2C(=O)C[C@H]2S1(=O)=O; experiment: (§1) Ratio of Kcat to Km for Pseudomonas aeruginosa beta-lactamase VIM-7 by spectrophotometry; conditions: 07-406
# Procedure, shortened: (§2)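 Recombinant enzyme was expressed in E. coli BL21(DE3) from pET-26b and purified from the periplasm to >99%, with concentration taken from A280. Hydrolysis was followed spectrophotometrically at 25°C in 50 mM sodium cacodylate pH 7.0 with 100 μM ZnCl2 and 0.1 mg/ml BSA. Km and kcat came from initial velocity versus substrate concentration. Some Km values were taken as competitive Ki against nitrocefin reporter.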
# [4] = system: C[C@]1(Cn2ccnn2)[C@H](C(=O)O)N2C(=O)C[C@H]2S1(=O)=O; experiment: as §1; conditions: 07-406; procedure, shortened: as §2
# [5] = system: CC1(C)S[C@@H]2[C@H](NC(=O)Cc3ccccc3)C(=O)N2[C@H]1C(=O)O; experiment: as §1; conditions: 07-406; procedure, shortened: as §2
# [6] = system: Cc1onc(-c2ccccc2Cl)c1C(=O)N[C@@H]1C(=O)N2[C@@H]1SC(C)(C)[C@@H]2C(=O)O; experiment: as §1; conditions: 07-406; procedure, shortened: as §2
# [7] = system: CC(C)(O/N=C(\C(=O)N[C@@H]1C(=O)N2C(C(=O)[O-])=C(C[n+]3ccccc3)CS[C@H]12)c1csc(N)n1)C(=O)O; experiment: as §1; conditions: 07-406; procedure, shortened: as §2
# [8] = system: CC1(C)S[C@@H]2[C@H](NC(=O)C(C(=O)O)c3ccccc3)C(=O)N2[C@H]1C(=O)O; experiment: as §1; conditions: 07-406; procedure, shortened: as §2
# [9] = system: C[C@@H](O)[C@H]1C(=O)N2C(C(=O)O)=C(S[C@@H]3CN[C@H](C(=O)Nc4cccc(C(=O)O)c4)C3)[C@H](C)[C@H]12; experiment: as §1; conditions: 07-406; procedure, shortened: as §2
# [10] = system: CC1(C)S[C@@H]2[C@H](NC(=O)[C@H](NC(=O)N3CCNC3=O)c3ccccc3)C(=O)N2[C@H]1C(=O)O; experiment: as §1; conditions: 07-406; procedure, shortened: as §2
# [11] = system: CO/N=C(\C(=O)N[C@@H]1C(=O)N2C(C(=O)O)=C(COC(N)=O)CS[C@H]12)c1ccco1; experiment: as §1; conditions: 07-406; procedure, shortened: as §2
# [12] = system: CO/N=C(\C(=O)N[C@@H]1C(=O)N2C(C(=O)[O-])=C(C[N+]3(C)CCCC3)CS[C@H]12)c1csc(N)n1; experiment: as §1; conditions: 07-406; procedure, shortened: as §2
# [13] = system: CCN1CCN(C(=O)N[C@@H](C(=O)N[C@@H]2C(=O)N3[C@@H]2SC(C)(C)[C@@H]3C(=O)O)c2ccccc2)C(=O)C1=O; experiment: as §1; conditions: 07-406; procedure, shortened: as §2
# [14] = system: C[C@@H](O)[C@H]1C(=O)N2C(C(=O)O)=C(S[C@@H]3CN[C@H](C(=O)N(C)C)C3)[C@H](C)[C@H]12; experiment: as §1; conditions: 07-406; procedure, shortened: as §2
# [15] = system: C[C@@H](O)[C@H]1C(=O)N2C(C(=O)O)=C(SCCNC=N)C[C@H]12; experiment: as §1; conditions: 07-406; procedure, shortened: as §2
# [16] = system: CC1(C)S[C@@H]2[C@H](NC(=O)[C@H](N)c3ccccc3)C(=O)N2[C@H]1C(=O)O; experiment: as §1; conditions: 07-406; procedure, shortened: as §2
# [17] = system: CO[C@@]1(NC(=O)C(C(=O)O)c2ccc(O)cc2)C(=O)N2C(C(=O)O)=C(CSc3nnnn3C)CO[C@@H]21; experiment: as §1; conditions: 07-406; procedure, shortened: as §2
# [18] = system: O=C(Cc1cccs1)N[C@@H]1C(=O)N2C(C(=O)[O-])=C(C[n+]3ccccc3)CS[C@H]12; experiment: as §1; conditions: 07-406; procedure, shortened: as §2
# [19] = system: CC(=O)OCC1=C(C(=O)O)N2C(=O)[C@@H](NC(=O)Cc3cccs3)[C@H]2SC1; experiment: as §1; conditions: 07-406; procedure, shortened: as §2
# [20] = system: CO[C@@]1(NC(=O)Cc2cccs2)C(=O)N2C(C(=O)O)=C(COC(N)=O)CS[C@@H]21; experiment: as §1; conditions: 07-406; procedure, shortened: as §2
# [21] = system: O=C(Cc1cccs1)N[C@@H]1C(=O)N2C(C(=O)O)=C(/C=C/c3ccc([N+](=O)[O-])cc3[N+](=O)[O-])CS[C@H]12; experiment: as §1; conditions: 07-406; procedure, shortened: as §2
# [22] = system: CO/N=C(\C(=O)N[C@@H]1C(=O)N2C(C(=O)O)=C(COC(C)=O)CS[C@H]12)c1csc(N)n1; experiment: as §1; conditions: 07-406; procedure, shortened: as §2
# [23] = system: O=C(O)[C@H]1/C(=C/CO)O[C@@H]2CC(=O)N21; experiment: as §1; conditions: 07-406; procedure, shortened: as §2
# [24] = system: CC1(C)[C@H](C(=O)O)N2C(=O)C[C@H]2S1(=O)=O; experiment: (§3) Activity of Pseudomonas aeruginosa beta-lactamase VIM-7 by spectrophotometry; conditions: 07-406; procedure, shortened: as §2
# [25] = system: C[C@]1(Cn2ccnn2)[C@H](C(=O)O)N2C(=O)C[C@H]2S1(=O)=O; experiment: as §3; conditions: 07-406; procedure, shortened: as §2
# [26] = system: CC1(C)S[C@@H]2[C@H](NC(=O)Cc3ccccc3)C(=O)N2[C@H]1C(=O)O; experiment: as §3; conditions: 07-406; procedure, shortened: as §2
# [27] = system: Cc1onc(-c2ccccc2Cl)c1C(=O)N[C@@H]1C(=O)N2[C@@H]1SC(C)(C)[C@@H]2C(=O)O; experiment: as §3; conditions: 07-406; procedure, shortened: as §2
# [28] = system: CC(C)(O/N=C(\C(=O)N[C@@H]1C(=O)N2C(C(=O)[O-])=C(C[n+]3ccccc3)CS[C@H]12)c1csc(N)n1)C(=O)O; experiment: as §3; conditions: 07-406; procedure, shortened: as §2
# [29] = system: CC1(C)S[C@@H]2[C@H](NC(=O)C(C(=O)O)c3ccccc3)C(=O)N2[C@H]1C(=O)O; experiment: as §3; conditions: 07-406; procedure, shortened: as §2
# [30] = system: C[C@H]1[C@H](NC(=O)/C(=N\OC(C)(C)C(=O)O)c2csc(N)n2)C(=O)N1S(=O)(=O)O; experiment: as §3; conditions: 07-406; procedure, shortened: as §2
# [31] = system: C[C@@H](O)[C@H]1C(=O)N2C(C(=O)O)=C(S[C@@H]3CN[C@H](C(=O)Nc4cccc(C(=O)O)c4)C3)[C@H](C)[C@H]12; experiment: as §3; conditions: 07-406; procedure, shortened: as §2
# [32] = system: CC1(C)S[C@@H]2[C@H](NC(=O)[C@H](NC(=O)N3CCNC3=O)c3ccccc3)C(=O)N2[C@H]1C(=O)O; experiment: as §3; conditions: 07-406; procedure, shortened: as §2
# [33] = system: CO/N=C(\C(=O)N[C@@H]1C(=O)N2C(C(=O)O)=C(COC(N)=O)CS[C@H]12)c1ccco1; experiment: as §3; conditions: 07-406; procedure, shortened: as §2
# [34] = system: CO/N=C(\C(=O)N[C@@H]1C(=O)N2C(C(=O)[O-])=C(C[N+]3(C)CCCC3)CS[C@H]12)c1csc(N)n1; experiment: as §3; conditions: 07-406; procedure, shortened: as §2
# [35] = system: CCN1CCN(C(=O)N[C@@H](C(=O)N[C@@H]2C(=O)N3[C@@H]2SC(C)(C)[C@@H]3C(=O)O)c2ccccc2)C(=O)C1=O; experiment: as §3; conditions: 07-406; procedure, shortened: as §2
# [36] = system: C[C@@H](O)[C@H]1C(=O)N2C(C(=O)O)=C(S[C@@H]3CN[C@H](C(=O)N(C)C)C3)[C@H](C)[C@H]12; experiment: as §3; conditions: 07-406; procedure, shortened: as §2
# [37] = system: C[C@@H](O)[C@H]1C(=O)N2C(C(=O)O)=C(SCCNC=N)C[C@H]12; experiment: as §3; conditions: 07-406; procedure, shortened: as §2
# [38] = system: CC1(C)S[C@@H]2[C@H](NC(=O)[C@H](N)c3ccccc3)C(=O)N2[C@H]1C(=O)O; experiment: as §3; conditions: 07-406; procedure, shortened: as §2
# [39] = system: CO[C@@]1(NC(=O)C(C(=O)O)c2ccc(O)cc2)C(=O)N2C(C(=O)O)=C(CSc3nnnn3C)CO[C@@H]21; experiment: as §3; conditions: 07-406; procedure, shortened: as §2
# [40] = system: O=C(Cc1cccs1)N[C@@H]1C(=O)N2C(C(=O)[O-])=C(C[n+]3ccccc3)CS[C@H]12; experiment: as §3; conditions: 07-406; procedure, shortened: as §2
# [41] = system: CC(=O)OCC1=C(C(=O)O)N2C(=O)[C@@H](NC(=O)Cc3cccs3)[C@H]2SC1; experiment: as §3; conditions: 07-406; procedure, shortened: as §2
# [42] = system: CO[C@@]1(NC(=O)Cc2cccs2)C(=O)N2C(C(=O)O)=C(COC(N)=O)CS[C@@H]21; experiment: as §3; conditions: 07-406; procedure, shortened: as §2
# [43] = system: O=C(Cc1cccs1)N[C@@H]1C(=O)N2C(C(=O)O)=C(/C=C/c3ccc([N+](=O)[O-])cc3[N+](=O)[O-])CS[C@H]12; experiment: as §3; conditions: 07-406; procedure, shortened: as §2
# [44] = system: CO/N=C(\C(=O)N[C@@H]1C(=O)N2C(C(=O)O)=C(COC(C)=O)CS[C@H]12)c1csc(N)n1; experiment: as §3; conditions: 07-406; procedure, shortened: as §2
# [45] = system: O=C(O)[C@H]1/C(=C/CO)O[C@@H]2CC(=O)N21; experiment: as §3; conditions: 07-406; procedure, shortened: as §2
# Sequence of Metallo-b-lactamase (Pseudomonas aeruginosa), Q840P9 (Q840P9 whole entry): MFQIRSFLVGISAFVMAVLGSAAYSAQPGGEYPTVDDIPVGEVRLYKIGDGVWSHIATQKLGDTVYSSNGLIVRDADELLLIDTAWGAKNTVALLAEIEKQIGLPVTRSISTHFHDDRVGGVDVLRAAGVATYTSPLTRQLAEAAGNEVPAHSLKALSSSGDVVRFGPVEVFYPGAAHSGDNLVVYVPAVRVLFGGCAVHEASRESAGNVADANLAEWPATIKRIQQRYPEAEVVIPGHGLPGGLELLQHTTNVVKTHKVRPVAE
compound,measurement,setting,value
O=C(Cc1cccs1)N[C@@H]1C(=O)N2C(C(=O)[O-])=C(C[n+]3ccccc3)CS[C@H]12,Km,[1],30 µM
same,kcat,[1],315 s⁻¹
same,kcat/Km,[2],1.05e+07 M⁻¹ s⁻¹
CO/N=C(\C(=O)N[C@@H]1C(=O)N2C(C(=O)[O-])=C(C[N+]3(C)CCCC3)CS[C@H]12)c1csc(N)n1,Km,[1],150 µM
same,kcat,[1],550 s⁻¹
same,kcat/Km,[2],3.7e+06 M⁻¹ s⁻¹
"Metallo-b-lactamase (Pseudomonas aeruginosa), Q840P9",kcat/Km,[3],150000 M⁻¹ s⁻¹
same,kcat/Km,[4],19000 M⁻¹ s⁻¹
same,kcat/Km,[5],2.5e+07 M⁻¹ s⁻¹
same,kcat/Km,[6],2.9e+06 M⁻¹ s⁻¹
same,kcat/Km,[7],12000 M⁻¹ s⁻¹
same,kcat/Km,[8],1.4e+07 M⁻¹ s⁻¹
same,kcat/Km,[9],290000 M⁻¹ s⁻¹
same,kcat/Km,[10],1.2e+06 M⁻¹ s⁻¹
same,kcat/Km,[11],550000 M⁻¹ s⁻¹
same,kcat/Km,[12],9100 M⁻¹ s⁻¹
same,kcat/Km,[13],5.4e+06 M⁻¹ s⁻¹
same,kcat/Km,[14],1.1e+06 M⁻¹ s⁻¹
same,kcat/Km,[15],3.7e+06 M⁻¹ s⁻¹
same,kcat/Km,[16],1.3e+07 M⁻¹ s⁻¹
same,kcat/Km,[17],3.1e+06 M⁻¹ s⁻¹
same,kcat/Km,[18],720000 M⁻¹ s⁻¹
same,kcat/Km,[19],4e+06 M⁻¹ s⁻¹
same,kcat/Km,[20],150000 M⁻¹ s⁻¹
same,kcat/Km,[21],2.6e+07 M⁻¹ s⁻¹
same,kcat/Km,[22],2.6e+06 M⁻¹ s⁻¹
same,kcat/Km,[23],2500 M⁻¹ s⁻¹
same,Km,[24],740 µM
same,kcat,[24],110 s⁻¹
same,Km,[25],3500 µM
same,kcat,[25],68 s⁻¹
same,Km,[26],17 µM
same,kcat,[26],430 s⁻¹
same,Km,[27],860 µM
same,kcat,[27],2500 s⁻¹
same,Km,[28],120 µM
same,kcat,[28],1.4 s⁻¹
same,Km,[29],84 µM
same,kcat,[29],1200 s⁻¹
same,Km,[30],2700 µM
same,Km,[31],28 µM
same,kcat,[31],8 s⁻¹
same,Km,[32],66 µM
same,kcat,[32],78 s⁻¹
same,Km,[33],29 µM
same,kcat,[33],16 s⁻¹
same,Km,[34],580 µM
same,kcat,[34],5.3 s⁻¹
same,Km,[35],26 µM
same,kcat,[35],140 s⁻¹
same,Km,[36],38 µM
same,kcat,[36],42 s⁻¹
same,Km,[37],27 µM
same,kcat,[37],100 s⁻¹
same,Km,[38],15 µM
same,kcat,[38],190 s⁻¹
same,Km,[39],75 µM
same,kcat,[39],230 s⁻¹
same,Km,[40],250 µM
same,kcat,[40],180 s⁻¹
same,Km,[41],45 µM
same,kcat,[41],180 s⁻¹
same,Km,[42],68 µM
same,kcat,[42],10 s⁻¹
same,Km,[43],58 µM
same,kcat,[43],1500 s⁻¹
same,Km,[44],22 µM
same,kcat,[44],56 s⁻¹
same,Km,[45],940 µM
same,kcat,[45],2.3 s⁻¹
CO/N=C(\C(=O)N[C@@H]1C(=O)N2C(C(=O)O)=C(COC(C)=O)CS[C@H]12)c1csc(N)n1,Km,[1],250 µM
same,kcat,[1],170 s⁻¹
same,kcat/Km,[2],680000 M⁻¹ s⁻¹
CC1(C)S[C@@H]2[C@H](NC(=O)[C@H](NC(=O)N3CCNC3=O)c3ccccc3)C(=O)N2[C@H]1C(=O)O,Km,[1],120 µM
same,kcat,[1],1500 s⁻¹
same,kcat/Km,[2],1.25e+07 M⁻¹ s⁻¹

# — ChEMBL document CHEMBL1275486, “Kinetic characterization of VIM-7, a divergent member of the VIM metallo-beta-lactamase family” (Antimicrob Agents Chemother, 2008)
